Laboratory results from ChEMBL document CHEMBL1138529, “Efficacy, pharmacokinetics, and metabolism of tetrahydroquinoline inhibitors of Plasmodium falciparum protein farnesyltransferase” (Antimicrob Agents Chemother, 2007).

Experiments:
Blood [1] = assay: Drug level in bile duct cannulated Sprague-Dawley rat blood at 35 mg/kg, po after 3 hrs; format: ADME, organism-based; set-up: dose 35 mg/kg, route oral; conditions: in vivo
Summary of the method: (§1)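 Male Sprague-Dawley rats (~350 g), jugular vein and bile duct cannulated, 1 week recovery; three per compound dosed by oral gavage with 35 mg/kg in 3% EtOH-7% Tween 80-90% normal saline plus 80 μCi/kg 14C tracer. Plasma and blood cells sampled over 18 h; radioactivity by liquid scintillation, reported as mean μg base equivalents/g.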

[2] = Drug metabolism in bile duct cannulated Sprague-Dawley rat assessed as radioactive drug recovery in gastrointestinal tract at 35 mg/kg, po after 18 hrs; format: ADME, organism-based; set-up: dose 35 mg/kg, route oral; conditions: in vivo
Summary of the method: (§2)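 Male bile-duct- and jugular-cannulated Sprague-Dawley rats (~350 g, three per compound) given 35 mg/kg 14C-labelled compound orally (80 μCi/kg) in 3% EtOH-7% Tween 80-90% saline. Urine, feces and bile collected for 18 h, cages washed with methanol-water, animals autopsied; radioactivity per matrix by liquid scintillation counting as mean % of dose.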

[3] = Drug metabolism in bile duct cannulated Sprague-Dawley rat assessed as radioactive drug recovery in urine at 35 mg/kg, po after 18 hrs; format: ADME, organism-based; set-up: dose 35 mg/kg, route oral; conditions: in vivo; summary of the method: as §2
[4] = Drug metabolism in bile duct cannulated Sprague-Dawley rat assessed as radioactive drug recovery in feces at 35 mg/kg, po after 18 hrs; format: ADME, organism-based; set-up: dose 35 mg/kg, route oral; conditions: in vivo; summary of the method: as §2
Blood [5] = assay: Drug level in bile duct cannulated Sprague-Dawley rat blood at 35 mg/kg, po after 18 hrs; format: ADME, organism-based; set-up: dose 35 mg/kg, route oral; conditions: in vivo; summary of the method: as §1
Rattus norvegicus [6] = assay: Plasma concentration in bile duct cannulated Sprague-Dawley rat at 35 mg/kg, po after 2 hrs; format: ADME, organism-based; set-up: dose 35 mg/kg, route oral; conditions: in vivo
Summary of the method: (§3)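 Male Sprague-Dawley rats, about 350 g, with jugular and bile-duct cannulae, allowed 1 week recovery; three per compound. Oral gavage 35 mg/kg in 3% EtOH-7% Tween 80-90% saline with 80 μCi/kg 14C tracer. Monitored 18 h. Plasma and blood-cell radioactivity measured by liquid scintillation counting and given as μg base equivalents/g.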

Rattus norvegicus [7] = assay: Plasma concentration in bile duct cannulated Sprague-Dawley rat at 35 mg/kg, po after 18 hrs; conditions: in vivo
Rattus norvegicus [8] = assay: Plasma concentration in bile duct cannulated Sprague-Dawley rat at 35 mg/kg, po after 1 hr; format: ADME, organism-based; set-up: dose 35 mg/kg, route oral; conditions: in vivo; summary of the method: as §3
Blood [9] = assay: Drug level in bile duct cannulated Sprague-Dawley rat blood at 35 mg/kg, po after 1 hr; format: ADME, organism-based; set-up: dose 35 mg/kg, route oral; conditions: in vivo; summary of the method: as §1
Rattus norvegicus [10] = assay: Plasma concentration in bile duct cannulated Sprague-Dawley rat at 35 mg/kg, po after 3 hrs; format: ADME, organism-based; set-up: dose 35 mg/kg, route oral; conditions: in vivo; summary of the method: as §3
Blood [11] = assay: Drug level in bile duct cannulated Sprague-Dawley rat blood at 35 mg/kg, po after 2 hrs; format: ADME, organism-based; set-up: dose 35 mg/kg, route oral; conditions: in vivo; summary of the method: as §1
[12] = Drug metabolism in bile duct cannulated Sprague-Dawley rat assessed as radioactive drug recovery in bile at 35 mg/kg, po after 18 hrs; format: ADME, organism-based; set-up: dose 35 mg/kg, route oral; conditions: in vivo; summary of the method: as §2
Rattus norvegicus [13] = assay: Plasma concentration in bile duct cannulated Sprague-Dawley rat at 35 mg/kg, po after 0.5 hrs; format: ADME, organism-based; set-up: dose 35 mg/kg, route oral; conditions: in vivo; summary of the method: as §3
Rattus norvegicus [14] = assay: Toxicity in bile duct cannulated Sprague-Dawley rat assessed as incidence of adverse events at 35 mg/kg, po after 18 hrs; format: organism-based; set-up: dose 35 mg/kg, route oral; conditions: in vivo; summary of the method: as §3
Blood [15] = assay: Drug level in bile duct cannulated Sprague-Dawley rat blood at 35 mg/kg, po after 0.5 hrs; format: ADME, organism-based; set-up: dose 35 mg/kg, route oral; conditions: in vivo; summary of the method: as §1
Blood [16] = assay: Drug level in bile duct cannulated Sprague-Dawley rat blood at 35 mg/kg, po after 4 hrs; format: ADME, organism-based; set-up: dose 35 mg/kg, route oral; conditions: in vivo; summary of the method: as §1
Rattus norvegicus [17] = assay: Drug metabolism in bile duct cannulated Sprague-Dawley rat assessed as radioactive drug recovery at 35 mg/kg, po after 18 hrs; format: ADME, organism-based; set-up: dose 35 mg/kg, route oral; conditions: in vivo; summary of the method: as §2
Blood [18] = assay: Drug level in bile duct cannulated Sprague-Dawley rat blood at 35 mg/kg, po after 6 hrs; format: ADME, organism-based; set-up: dose 35 mg/kg, route oral; conditions: in vivo; summary of the method: as §1
Rattus norvegicus [19] = assay: Toxicity in Sprague-Dawley rat at 50 mg/kg, po; format: organism-based; set-up: dose 50 mg/kg, route oral; conditions: in vivo
Summary of the method: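 Female Sprague-Dawley rats, 10-12 weeks, three per group. 50 mg/kg oral gavage in 3% EtOH-7% Tween 80-90% normal saline. Saphenous vein plasma sampled over time, and animals observed for adverse reactions.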

Mus musculus [20] = assay: Toxicity in BALB/c mouse at 50 mg/kg, po; format: organism-based; set-up: dose 50 mg/kg, route oral; conditions: in vivo
Plasmodium falciparum [21] = assay: Antiplasmodial activity against Plasmodium falciparum by [3H]hypoxanthine uptake; format: functional; conditions: read-out: ED50 (the source's name)
Summary of the method: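 Asynchronous P. falciparum (3D7 or K1) in RPMI 1640 with 20% heat-inactivated human A+ plasma, 0.5% parasitemia and 0.5% hematocrit; compound serially diluted, top final 5 μM, 48 h at 37°C under 5% CO2/5% O2/90% N2, then [8-3H]hypoxanthine 0.3 μCi added for 24 h.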

Plasmodium falciparum [22] = assay: Antiplasmodial activity against chloroquine-sensitive Plasmodium falciparum 3D7 by [3H]hypoxanthine uptake; format: functional; conditions: read-out: ED50 (the source's name)
Summary of the method: (§4)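 Asynchronous cultures at 0.5% parasitemia and 0.5% hematocrit in RPMI 1640 with 20% heat-inactivated human A+ plasma, exposed to serially diluted inhibitor (top final 5 μM, from DMSO stock) under 5% CO2/5% O2/90% N2 at 37°C for 48 h. [3H]hypoxanthine was then added for 24 h and harvested counts were background-subtracted against DMSO-only controls. ED50 came from linear regression, as the mean of duplicates.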

[23] = Permeability from apical to basolateral side in human Caco-2 cells; format: ADME, cell-based; conditions: read-out: permeability
[24] = Inhibition of Plasmodium falciparum protein farnesyltransferase by SPA method
[25] = Metabolic stability in rat liver microsomes; format: ADME, Microsome
Summary of the method: (§5)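 Pooled female liver microsomes at 0.5 mg/ml in 0.1 M potassium phosphate pH 7.4, 3 mM MgCl2, 1 mM EDTA, with NADPH regenerating system (1 mM NADP+, 5 mM glucose-6-phosphate, 1 U/ml G6PDH). Preincubated 10 min at 37°C, then compound added to 1 μM final. Time points quenched with 3 volumes acetonitrile plus internal standard; parent quantified by LC/MS; half-life reported.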

Plasmodium falciparum [26] = assay: Antiplasmodial activity against chloroquine-resistant Plasmodium falciparum K1 by [3H]hypoxanthine uptake; format: functional; conditions: read-out: ED50 (the source's name); summary of the method: as §4
[27] = Permeability from basolateral to apical side in human Caco-2 cells; format: ADME, cell-based; conditions: read-out: permeability
Summary of the method: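 Caco-2 clone TC7 grown on laminin-coated porous inserts and used 19-21 days after seeding; integrity checked by TEER and [3H]mannitol flux. Monolayers equilibrated 30 min at 37°C in HBSS/5 mM HEPES pH 7.4. Compound at 50 μM final added to basolateral donor side. Apical receiver sampled at 60 min, 37°C with shaking; LC/MS; Papp calculated from 60-min concentrations.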

Mus musculus [28] = assay: Plasma concentration in BALB/c mouse at 50 mg/kg, po; format: ADME, organism-based; set-up: dose 50 mg/kg, route oral; conditions: in vivo
Summary of the method: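 Female BALB/c mice, 8-10 weeks, three per group. Single 50 mg/kg oral gavage in 3% EtOH-7% Tween 80-90% normal saline. Plasma collected by tail bleed at set times, frozen at −20°C, acetonitrile-extracted with internal standard, quantified by LC/MS.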

[29] = AUC in Sprague-Dawley rat at 50 mg/kg, po; format: ADME, organism-based; set-up: dose 50 mg/kg, route oral; conditions: plasma
Summary of the method: (§6)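 Three female BALB/c mice (lines for mice, 8–10 weeks) or three female Sprague-Dawley rats (10–12 weeks) per group; 50 mg/kg oral gavage in 3% EtOH-7% Tween 80-90% normal saline. Plasma sampled at set times (tail bleed in mice, saphenous vein in rats), extracted with acetonitrile plus internal standard, quantified by LC/MS; AUC as mean of three animals.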

[30] = AUC in BALB/c mouse at 50 mg/kg, po; format: ADME, organism-based; set-up: dose 50 mg/kg, route oral; conditions: plasma; summary of the method: as §6
[31] = Metabolic stability in mouse liver microsomes; format: ADME, Microsome; summary of the method: as §5
[32] = Elimination half life in Sprague-Dawley rat at 50 mg/kg, po; format: ADME, organism-based; set-up: dose 50 mg/kg, route oral; conditions: in vivo, read-out: beta t1/2
Summary of the method: (§7)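 50 mg/kg by oral gavage in 3% EtOH-7% Tween 80-90% normal saline to groups of three females (BALB/c mice, 8–10 weeks, tail bleed; Sprague-Dawley rats, 10–12 weeks, saphenous vein). Plasma extracted with acetonitrile/internal standard, LC/MS; means of three animals. Oral elimination half-life depends on absorption rate as well as elimination.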

[33] = Cmax in Sprague-Dawley rat at 50 mg/kg, po; format: ADME, organism-based; set-up: dose 50 mg/kg, route oral; conditions: in vivo; summary of the method: as §7
[34] = Cmax in BALB/c mouse at 50 mg/kg, po; format: ADME, organism-based; set-up: dose 50 mg/kg, route oral; conditions: in vivo; summary of the method: as §7
[35] = Elimination half life in BALB/c mouse at 50 mg/kg, po; format: ADME, organism-based; set-up: dose 50 mg/kg, route oral; conditions: in vivo, read-out: beta t1/2; summary of the method: as §7

Row | Structure (SMILES) | EC50 (Plasmodium falciparum [21]) [nM] | Papp A→B [23] [×10⁻⁶ cm/s] | IC50 [24] [nM] | Papp B→A [27] [×10⁻⁶ cm/s] | concentration (Mus musculus [28]) [µM] | AUC [29] [µM·h] | Cmax [33] [µM] | Activity (Rattus norvegicus [19]) | Activity (Mus musculus [20]) | half-life [25] [min] | further results
1 | Cn1cncc1CN1CC(N(CCn2cccc2)S(=O)(=O)c2ccccn2)Cc2cc([14C]#N)ccc21 (configuration not stated) | – | – | – | – | – | – | – | – | – | – | Drug uptake (Blood [1]): 0.221 ug base equiv/g; Drug uptake [2]: 40.3%; Drug uptake [3]: 1.6%; Drug uptake [4]: 33.7%; Drug uptake (Blood [5]): 0.243 ug base equiv/g; Cp (Rattus norvegicus [6]): 0.723 ug base equiv/g; Cp (Rattus norvegicus [7]): 0.351 ug base equiv/g; Cp (Rattus norvegicus [8]): 1.36 ug base equiv/g; Drug uptake (Blood [9]): 0.493 ug base equiv/g; Cp (Rattus norvegicus [10]): 0.237 ug base equiv/g; Drug uptake (Blood [11]): 0.344 ug base equiv/g; Drug uptake [12]: 27.1%; Cp (Rattus norvegicus [13]): 1.38 ug base equiv/g; Activity (Rattus norvegicus [14]): Non-toxic; Drug uptake (Blood [15]): 0.566 ug base equiv/g; Drug uptake (Blood [16]): 0.073 ug base equiv/g; Drug uptake (Rattus norvegicus [17]): 104%; Drug uptake (Blood [18]): 0.063 ug base equiv/g
2 | CCOC(=O)N1CCC(CN(C2Cc3cc(C#N)ccc3N(Cc3cncn3C)C2)S(=O)(=O)c2ccccn2)CC1 (configuration not stated) | 55 | 2.6 | 0.6 | – | – | – | – | Non-toxic | Non-toxic | 12 | EC50 (Plasmodium falciparum [22]): 55 nM; EC50 (Plasmodium falciparum [26]): 40 nM
3 | CC(C)OC(=O)N1CCC(CN(C2Cc3cc(C#N)ccc3N(Cc3cncn3C)C2)S(=O)(=O)c2ccccn2)CC1 (configuration not stated) | 16 | 1 | 0.5 | – | – | 10.9 | 4.5 | Non-toxic | Non-toxic | – | –

Continued, in another order:

Row | EC50 (Plasmodium falciparum [21]) [nM] | Papp A→B [23] [×10⁻⁶ cm/s] | IC50 [24] [nM] | Papp B→A [27] [×10⁻⁶ cm/s] | concentration (Mus musculus [28]) [µM] | AUC [29] [µM·h] | Cmax [33] [µM] | Structure (SMILES) | Activity (Rattus norvegicus [19]) | Activity (Mus musculus [20]) | half-life [25] [min] | further results
4 | – | 1.6 | – | 73.3 | 5.7 | – | – | Cn1cncc1CN1CC(N(Cc2ccccn2)S(=O)(=O)c2ccccn2)Cc2cc(C#N)ccc21 (configuration not stated) | – | Non-toxic | – | –
5 | – | 12.4 | – | 45.5 | 13.6 | 11.6 | 5.4 | Cn1cncc1CN1CC(N(CCn2cccc2)S(=O)(=O)c2ccccn2)Cc2cc(C#N)ccc21 (configuration not stated) | Non-toxic | Non-toxic | 10.4 | AUC [30]: 15.9 µM·h; half-life [31]: 4.9 min; half-life [32]: 62 min; Cmax [34]: 13.5 µM; half-life [35]: 40 min
6 | 16 | 1 | 0.5 | – | – | 10.9 | 4.5 | Cn1cncc1CN1CC(N(CC2CCN(C(=O)OCc3ccccc3)CC2)S(=O)(=O)c2ccccn2)Cc2cc(C#N)ccc21 (configuration not stated) | Non-toxic | Non-toxic | – | –
